Laboratory results published in ChEMBL document CHEMBL1122766, “Synthesis and antitumor evaluation of some nitrosourea and nitrogen mustard amino acid derivatives” (J Med Chem, 1984).

Legend:
[1] = Therapeutic index in L1210 (murine leukemia) inoculated mice.; settings: mouse; read-out: TI
[2] = species: Mus musculus; assay: Optimum dose for antitumor activity against leukemia L1210 in mice; format: functional
Summary of the method: (§1)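 Adult F1 (DBA/2 × C57Bl/6) mice inoculated ip with 10^5 L1210 cells on day 0, 8–10 mice per dose. Compound in olive oil (2–150 mg/kg) given day 1, repeated days 5 and 9 only in mice without toxicity. Daily mortality with autopsy. T/C × 100 from median survival; active if >125 and significant by Wilcoxon W test. Acute LD50 determined graphically.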

[3] = species: Mus musculus; assay: Dose range for antitumor activity against leukemia L1210 in mice.; format: functional; summary of the method: as §1
[4] = Median lethal dose in L1210 (murine luekemia) inoculated mice.; format: toxicity, organism-based; settings: mouse, in vivo
Summary of the method: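 Adult F1 (DBA/2 × C57Bl/6) mice inoculated ip with 10^5 L1210 cells on day 0; 8–10 mice per dose; compound in olive oil (2–150 mg/kg) on day 1, repeated days 5 and 9 only in mice without toxicity signs. Daily mortality, autopsy to separate leukemic from toxic deaths; acute LD50 determined graphically (98% confidence limits).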

[5] = species: Mus musculus; assay: The oncostatic index (T=median survival time in the treated group of mice, C=median survival time in the control group X 100) was calculated; format: functional
Summary of the method: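 Mice (adult F1 DBA/2 × C57Bl/6) given 10^5 L1210 cells ip on day 0; 8–10 per dose group; olive-oil doses 2–150 mg/kg on day 1, repeated days 5 and 9 in non-toxic mice. T/C × 100 from median survival times, treated vs control. Active if >125 and significant by Wilcoxon W test; ∞ means >50% of group cured.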

SMILES: O=NN(CCCl)C(=O)N[C@H]1C(O)O[C@H](CO)[C@@H](O)[C@@H]1O (stereo partly specified) [CHLOROZOTOCIN]
- selectivity ratio [1]: 2.5
- OD [2]: 15 mg/kg
- Dose [3]: 25 mg/kg
- LD50 [4]: 35 mg/kg

SMILES: CC1(C)O[C@@H]2[C@H](O1)[C@@H](COC(=O)c1ccc([N+](=O)[O-])cc1)O[C@H]2NC(=O)N(CCCl)N=O
- selectivity ratio [1]: 4.5
- OD [2]: 20 mg/kg
- Dose [3]: 30 mg/kg
- LD50 [4]: 90 mg/kg

SMILES: O=NN(CCCl)C(=O)NC1CCCCC1 [LOMUSTINE]
- Dose [3]: 10 mg/kg
- LD50 [4]: 30 mg/kg

SMILES: O=NN(CCCl)C(=O)NC(Cc1ccc(O)cc1)C(=O)NCCCl (stereo unspecified)
- Dose [3]: 25 mg/kg
- LD50 [4]: 40 mg/kg
- T/C [5]: 211%

SMILES: NC(=O)CC(NC(=O)N(CCCl)N=O)C(=O)NCCCl (stereo unspecified)
- selectivity ratio [1]: 1.75
- OD [2]: 20 mg/kg
- Dose [3]: 30 mg/kg
- LD50 [4]: 35 mg/kg

SMILES: O=NN(CCCl)C(=O)NCCC(=O)NCCCl
- selectivity ratio [1]: 2.9
- OD [2]: 35 mg/kg
- Dose [3]: 50 mg/kg

SMILES: CCC(C)C(NC(=O)N(CCCl)N=O)C(=O)NCCCl (stereo unspecified)
- selectivity ratio [1]: 2.6
- OD [2]: 50 mg/kg
- Dose [3]: 75 mg/kg
- LD50 [4]: 130 mg/kg

SMILES: O=NN(CCCl)C(=O)N1CCCC1C(=O)NCCCl (stereo unspecified)
- Dose [3]: 35 mg/kg
- LD50 [4]: 80 mg/kg
- T/C [5]: 194%

SMILES: O=NN(CCCl)C(=O)NC(Cc1c[nH]c2ccccc12)C(=O)NCCCl (stereo unspecified)
- selectivity ratio [1]: 2.4
- OD [2]: 27 mg/kg
- Dose [3]: 35 mg/kg
- LD50 [4]: 65 mg/kg

SMILES: CN(CC(=O)NCCCl)C(=O)N(CCCl)N=O
- selectivity ratio [1]: 2
- OD [2]: 200 mg/kg
- Dose [3]: 280 mg/kg
- LD50 [4]: 400 mg/kg

SMILES: CSCCC(NC(=O)N(CCCl)N=O)C(=O)NCCCl (stereo unspecified)
- selectivity ratio [1]: 1.6
- OD [2]: 20 mg/kg
- Dose [3]: 30 mg/kg
- LD50 [4]: 32 mg/kg

SMILES: CC(C)CC(NC(=O)N(CCCl)N=O)C(=O)NCCCl (stereo unspecified)
- selectivity ratio [1]: 1.8
- OD [2]: 35 mg/kg
- Dose [3]: 50 mg/kg
- LD50 [4]: 64 mg/kg

SMILES: O=NN(CCCl)C(=O)NCC(=O)NCCCl
- selectivity ratio [1]: 2
- OD [2]: 12 mg/kg
- Dose [3]: 20 mg/kg
- LD50 [4]: 25 mg/kg

SMILES: O=NN(CCCl)CCSSCCN(CCCl)N=O
- selectivity ratio [1]: 2.5
- OD [2]: 30 mg/kg
- Dose [3]: 50 mg/kg
- LD50 [4]: 75 mg/kg

SMILES: CC(NC(=O)N(CCCl)N=O)C(=O)NCCCl (stereo unspecified)
- selectivity ratio [1]: 1.75
- OD [2]: 20 mg/kg
- Dose [3]: 30 mg/kg
- LD50 [4]: 35 mg/kg

SMILES: CC(O)C(NC(=O)N(CCCl)N=O)C(=O)NCCCl (stereo unspecified)
- selectivity ratio [1]: 1.6
- OD [2]: 15 mg/kg
- Dose [3]: 20 mg/kg
- LD50 [4]: 25 mg/kg

SMILES: O=NN(CCCl)C(=O)NC(Cc1ccccc1)C(=O)NCCCl (stereo unspecified)
- selectivity ratio [1]: 1.6
- OD [2]: 50 mg/kg
- Dose [3]: 60 mg/kg
- LD50 [4]: 80 mg/kg

SMILES: O=NN(CCCl)C(=O)NCCCC(=O)NCCCl
- selectivity ratio [1]: 3.6
- OD [2]: 35 mg/kg
- Dose [3]: 50 mg/kg
